Measured values gathered from unrelated publications.
Target: Serine/threonine-protein kinase Nek1 (NEK1, Homo sapiens, UniProt Q96PY6)
Residues used in one study (Q96PY6 1-1258): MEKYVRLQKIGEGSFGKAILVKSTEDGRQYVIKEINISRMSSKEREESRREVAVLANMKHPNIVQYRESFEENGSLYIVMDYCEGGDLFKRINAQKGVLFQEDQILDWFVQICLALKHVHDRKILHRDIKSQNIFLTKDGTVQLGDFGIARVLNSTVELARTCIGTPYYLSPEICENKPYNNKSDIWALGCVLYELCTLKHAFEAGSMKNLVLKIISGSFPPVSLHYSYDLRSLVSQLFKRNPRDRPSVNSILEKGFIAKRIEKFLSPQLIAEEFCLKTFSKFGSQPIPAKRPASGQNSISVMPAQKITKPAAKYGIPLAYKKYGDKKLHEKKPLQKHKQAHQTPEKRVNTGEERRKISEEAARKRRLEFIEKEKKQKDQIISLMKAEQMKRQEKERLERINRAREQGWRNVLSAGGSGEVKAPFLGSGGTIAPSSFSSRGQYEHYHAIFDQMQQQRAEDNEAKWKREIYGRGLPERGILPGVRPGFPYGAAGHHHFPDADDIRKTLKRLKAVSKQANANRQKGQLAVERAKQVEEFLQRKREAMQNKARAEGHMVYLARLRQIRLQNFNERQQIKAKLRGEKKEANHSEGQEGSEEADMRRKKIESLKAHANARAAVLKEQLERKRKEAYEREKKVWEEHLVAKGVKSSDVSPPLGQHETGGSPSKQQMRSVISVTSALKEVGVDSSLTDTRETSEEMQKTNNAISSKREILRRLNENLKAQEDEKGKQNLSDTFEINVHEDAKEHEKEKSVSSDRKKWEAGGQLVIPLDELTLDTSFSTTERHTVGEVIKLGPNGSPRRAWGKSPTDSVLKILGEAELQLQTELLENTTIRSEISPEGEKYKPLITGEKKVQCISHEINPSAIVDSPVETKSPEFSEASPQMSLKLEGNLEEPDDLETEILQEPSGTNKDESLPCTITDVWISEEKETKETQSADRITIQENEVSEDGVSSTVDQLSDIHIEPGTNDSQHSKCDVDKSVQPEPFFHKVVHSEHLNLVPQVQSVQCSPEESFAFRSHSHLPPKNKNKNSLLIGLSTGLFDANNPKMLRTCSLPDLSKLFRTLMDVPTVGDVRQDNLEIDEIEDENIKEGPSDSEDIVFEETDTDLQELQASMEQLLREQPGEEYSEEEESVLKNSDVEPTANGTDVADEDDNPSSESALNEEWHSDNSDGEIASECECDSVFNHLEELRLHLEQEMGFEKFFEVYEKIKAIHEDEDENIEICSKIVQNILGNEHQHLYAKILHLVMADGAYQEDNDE

For CCN1CCN(Cc2ccc(NC(=O)c3ccc(C)c(/C=C/c4cnc5[nH]ccc5c4OC)c3)cc2C(F)(F)F)CC1, the inhibition was -17% (target engagement in cells; inhibitor; chemoproteomics; A-375; 50 nM).
Cn1cc(-c2cc(F)cc(N3CCn4c(cc5c4CCCC5)C3=O)c2CO)cc(Nc2ccc(N3CCN(C4COC4)CC3)cn2)c1=O gave an inhibition of -3% (enzyme activity; inhibitor; 0.1 µM).
COc1cc(Nc2ncc(F)c(Nc3ccc4c(n3)NC(=O)C(C)(C)O4)n2)cc(OC)c1OC gave an inhibition of 96% (binding; competition with immobilised ligand; 10 µM).
With O=C(NCc1ncc(C(F)(F)F)cc1Cl)c1ccc2c(c1)C1(CCS(=O)(=O)CC1)[C@@H](C1CC1)N2S(=O)(=O)c1ccc(F)cc1 the remaining binding was 96% (cell-free assay; competition with immobilised ligand; 1 µM).
For COc1ncccc1-c1cnn2ccc(N3CCN(C(=O)OC(C)C)CC3)nc12, the remaining binding was 100% (binding; competition with immobilised ligand; 1 µM).
For COCc1c(-c2cc3cc(C)cc(OC)c3s2)c2c(N)ncnn2c1CN1CCNC(=O)C1, the inhibition was 78% (cell-free assay; competition with immobilised ligand; 1 µM).
Cn1cc(-c2cccc(N3CCc4c(sc5c4CC(C)(C)C5)C3=O)c2CO)cc(Nc2ccncn2)c1=O has an inhibition of 5% (enzyme activity; inhibitor; 1 µM).
With CC(C)(C)c1cc(C=C(C#N)C#N)cc(Br)c1O the remaining activity was 97.7% (enzyme activity; inhibitor; 0.5 µM).
With Cn1cncc1[C@](O)(COc1ccc(C#N)cc1-c1ccc(OC(F)(F)F)cc1)c1ccc(C#N)cc1 the remaining binding was 80% (cell-free assay; competition with immobilised ligand; 1 µM).
O=c1[nH]c2ccccc2n1C1CCN(Cc2ccc(-c3[nH]c4cc5ncnc5cc4nc3-c3ccccc3)cc2)CC1 has a remaining signal of 101% (cell-free assay; 0.5 µM).
Cc1nn(C)cc1-c1nc2c(N3CCN(Cc4ccc(Cl)cc4)CC3)c(Cl)cnc2[nH]1 gave a remaining binding of 82% (binding; competition with immobilised ligand; 1 µM).
The remaining binding of Nc1ncc(-c2nc(N3CCOCC3)nc(N3CCOCC3)n2)c(C(F)F)n1 is reported as 99% (binding; competition with immobilised ligand; 10 µM).
